The source of these data is ChEMBL document CHEMBL4706728, “Discovery of a Highly Selective and Potent TRPC3 Inhibitor with High Metabolic Stability and Low Toxicity” (ACS Med Chem Lett, 2021).

Structures are written as SMILES.

The nature of the series: Toxicity in NSG/ICR mouse assessed as survival at 200 mg/kg, ip administered once daily for 5 days. The format is organism-based. The conditions noted are these: in vivo, 200 mg/kg, 120 h, dose 200 mg/kg/day, time 5 day. Put shortly:
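Mice (n = 5 per group) dosed at 200 mg/kg by intraperitoneal injection once daily for 5 consecutive days. Survival monitored. Body weight expressed as mean percent change ± SD relative to weight at the start of treatment (day 0), with 15% weight loss as the reference line.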

As for `CCNC(=O)c1cnn(-c2ccc(-n3ccc(Cl)c(Cl)c3=O)cc2)c1C(F)(F)F`, the Activity entry is “Non-Toxic”.
